Measurements as given in ChEMBL document CHEMBL5120853, “Tolypocladamide H and the Proposed Tolypocladamide NRPS in Tolypocladium Species” (J Nat Prod, 2022).
Where “and” joins values, the source holds several entries; their conditions need not be identical. Identical values can stand only once. Square brackets hold non-standard residues; d marks the D form. Peptide text beside a SMILES is read from it. * marks the point of attachment. Bmt = C/C=C/C[C@@H](C)[C@@H](O)[C@H](N)C(=O)O; Decanoyl = CCCCCCCCCC(=O)*; Leu(ol) = CC(C)C[C@H](N)CO; Aib = CC(C)(N)C(=O)O

Key:
HeLa = assay: Cytotoxicity against human HeLa cells assessed as reduction in cell viability incubated for 72 hrs by CellTiter-Glo luminescent cell viability assay; assay type: functional, cell-based
In short: (§1)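 HUVECs (primary, limited passages) were kept in medium 200PRF with low serum growth supplement. HeLa and MCF-7 were kept in MEM with Earle's salts, L-glutamine, 10% FBS and 1% pen/strep. Cells were seeded at 5000 (HUVEC), 2000 (HeLa) or 3000 (MCF-7) per well and treated after 18 h for 72 h (final DMSO ≤0.1%). Viability read by ATP luminescence, vehicle = 100%; EC50 derived.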

MCF7 = assay: Cytotoxicity against human MCF7 cells assessed as reduction in cell viability incubated for 72 hrs by CellTiter-Glo luminescent cell viability assay; assay type: functional, cell-based; conditions: MCF7, 72 h; in short: as §1
Enterococcus faecium = assay: Antibacterial activity against Enterococcus faecium ATCC BAA-2317 assessed as inhibition of bacterial growth; assay type: functional
In short: (§2)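 Strains grown in ATCC-recommended media in culture tubes at 37 °C with shaking at 225 rpm for 3–8 h, back-diluted to about 10^6 cfu/mL, and incubated in triplicate in 384-well plates with a dilution series of test agent. DMSO vehicle served as negative control; linezolid (E. faecium) and ampicillin (S. aureus) were positive controls. MIC recorded.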

Staphylococcus aureus = assay: Antibacterial activity against Staphylococcus aureus ATCC 25923 assessed as inhibition of bacterial growth; assay type: functional; in short: as §2
[1] = Cytotoxicity against HUVEC assessed as reduction in cell viability incubated for 72 hrs by CellTiter-Glo luminescent cell viability assay; assay type: toxicity, cell-based; conditions: human, HUVEC cells; in short: as §1

Structure (SMILES) | EC50 (HeLa) [µM] | EC50 (MCF7) [µM] | MIC (Enterococcus faecium) | MIC (Staphylococcus aureus) | EC50 at 72 h [1] [µM]
C/C=C/C[C@@H](C)[C@@H](O)[C@H](NC(=O)[C@@H]1CCCN1C(=O)C(C)(C)NC(=O)CCCCCCCCC)C(=O)NC(C)(C)C(=O)N[C@@H](CCC(N)=O)C(=O)N[C@@H](CCC(N)=O)C(=O)NC(C)(C)C(=O)NC(C)(C)C(=O)N[C@@H](CCC(N)=O)C(=O)N[C@H](C(=O)N[C@H](CO)CC(C)C)C(C)C (Decanoyl-[Aib]P[Bmt][Aib]QQ[Aib][Aib]QV[Leu(ol)]) | 30 | 107 | 22 µg/mL and 16 µM | 11 µg/mL and 8 µM | 8
CC(=O)NC[C@H]1CN(c2ccc(N3CCOCC3)c(F)c2)C(=O)O1 [LINEZOLID] |  |  | 30 µg/mL and 89 µM |  | 
